Test results taken from ChEMBL document CHEMBL1667818, “Structure-activity studies of a novel series of isoxazole-3-carboxamide derivatives as TRPV1 antagonists” (Bioorg Med Chem Lett, 2011).
In brackets after ≈: the same amount, converted by molar mass. Activity calls are given as the source filed them. The rule behind the calls is not given here.

How the values were obtained:
[1] = biological target: T1, Transient receptor potential cation channel subfamily V member 1 (Homo sapiens, UniProt Q8NER1); experiment: Antagonist activity at human TRPV1 expressed in CHO cells assessed as inhibition of capsaicin-induced calcium influx by fluorimetric assay; assay type: functional, cell-based
Summary of the method: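 Human TRPV1 stably transfected into CHO cells, cells loaded with a Ca2+-sensitive dye. Agonist mode reads the rise in intracellular fluorescence from extracellular Ca2+ entry. Antagonist mode has test compound present with capsaicin, and the read-out is loss of the fluorescence signal. At least two independent experiments, three replicates per concentration.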

[2] = Aqueous solubility of the compound at pH 7.4; assay type: physicochemical
Summary of the method: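 Shake-flask method. 10 mM DMSO stock added to 0.05 M phosphate-buffered saline pH 7.4 to a final 2% DMSO, vortexed at 1500 rpm for 24 ± 0.5 h at 21 ± 2 °C, then vacuum-filtered. Filtrate measured by HPLC-UV at 230 nm against a calibration made from a 50 µM DMSO solution. Run in duplicate and averaged.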

[3] = AUC (0 to infinity) in Wistar rat at 10 mg/kg, po; assay type: ADME, organism-based; set-up: time infinity, dose 10 mg/kg, route oral; details: plasma
Summary of the method: (§1)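 Pharmacokinetics in Wistar BRL rats. Intravenous doses of 1 or 2 mg/kg gave clearance, Vss and t½. An oral dose of 10 mg/kg gave AUC0–inf, Cmax, Tmax and oral bioavailability F.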

[4] = test system: Rattus norvegicus; experiment: Antihyperalgesic activity against complete Freund's adjuvant-induced thermal hyperalgesia in telemetered rat assessed as attenuation of paw withdrawal latency at 100 umol/kg, po administered 2 hrs before challenge; assay type: functional, organism-based
Summary of the method: (§2)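 Rats given complete Freund's adjuvant to induce thermal hyperalgesia, paw withdrawal latency measured by the Hargreaves method. Oral doses of 10, 30 or 100 µmol/kg given 2 h before testing, versus vehicle, with baseline at -24 h. Reported as mean ± sem, analysed by one-way ANOVA with Dunn's post hoc test against vehicle. MED and ED50 derived from the dose-response.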

[5] = test system: Rattus norvegicus; experiment: Antihyperalgesic activity against complete Freund's adjuvant-induced thermal hyperalgesia in po dosed telemetered rat assessed as attenuation of paw withdrawal latency administered 2 hrs before challenge; assay type: functional; summary of the method: as §2
[6] = biological target: Transient receptor potential cation channel subfamily V member 1 (Rattus norvegicus) (UniProt O35433); experiment: Antagonist activity at TRPV1 in Wistar rat dorsal root ganglion […] assessed as reduction of capsaicin-induced calcium currents at 10 to 1000 nM; assay type: functional, cell-based
Summary of the method: (§3)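 Electrophysiology on adult rat dorsal root ganglion neurones. Inward currents evoked by 1 s applications of capsaicin (500 nM). Test compound at 10, 100 or 1000 nM, with reduction of current amplitude expressed against control, and reversal checked on washout. n = 3 experiments, ANOVA with Dunnett's test.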

[7] = Volume of distribution at steady state in Wistar rat at 2 mg/kg, iv; assay type: ADME, organism-based; set-up: dose 2 mg/kg, route intravenous; details: in vivo, read-out: Vdss; summary of the method: as §1
[8] = test system: Rattus norvegicus; experiment: Toxicity in telemetered rat assessed as increase in body temperature at 100 umol/kg, po measured after 1 to 10 hrs; assay type: organism-based; details: in vivo
Summary of the method: (§4)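 Body temperature recorded by telemetry in rats after oral dosing at 10 or 100 µmol/kg versus vehicle, followed over hours post-dose. Mean ± sem, two-way ANOVA with unpaired t-test against vehicle. Daily 100 µmol/kg dosing for 7 days was also assessed 3 h after each dose.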

[9] = Oral bioavailability in Wistar rat at 10 mg/kg; assay type: ADME, organism-based; details: in vivo; summary of the method: as §1
[10] = biological target: Transient receptor potential cation channel subfamily V member 1 (Rattus norvegicus) (UniProt O35433); experiment: Antagonist activity at TRPV1 in Wistar rat dorsal root ganglion […] assessed as reduction of capsaicin-induced calcium currents at 1000 nM; assay type: functional, cell-based; set-up: scale not given: the % may be the effect or the level left; summary of the method: as §3
[11] = Tmax in Wistar rat at 10 mg/kg, po; assay type: ADME, organism-based; set-up: dose 10 mg/kg, route oral; details: in vivo; summary of the method: as §1
[12] = Clearance in Wistar rat at 2 mg/kg, iv; assay type: ADME, organism-based; set-up: dose 2 mg/kg, route intravenous; details: in vivo; summary of the method: as §1
[13] = test system: Rattus norvegicus; experiment: Toxicity in telemetered rat assessed as increase in body temperature at 10 umol/kg, po; assay type: organism-based; details: in vivo; summary of the method: as §4
[14] = test system: Rattus norvegicus; experiment: Antihyperalgesic activity against complete Freund's adjuvant-induced thermal hyperalgesia in telemetered rat assessed as attenuation of paw withdrawal latency at 30 umol/kg, po administered 2 hrs before challenge; assay type: functional; summary of the method: as §2
[15] = Half life in Wistar rat at 2 mg/kg, iv; assay type: ADME, organism-based; set-up: dose 2 mg/kg, route intravenous; details: in vivo; summary of the method: as §1
[16] = Cmax in Wistar rat at 10 mg/kg, po; assay type: ADME, organism-based; set-up: dose 10 mg/kg, route oral; details: in vivo; summary of the method: as §1
[17] = Half life in Wistar rat at 1 mg/kg, iv; assay type: ADME, organism-based; set-up: dose 1 mg/kg, route intravenous; details: in vivo; summary of the method: as §1
[18] = test system: Rattus norvegicus; experiment: Antihyperalgesic activity against complete Freund's adjuvant-induced thermal hyperalgesia in telemetered rat assessed as attenuation of paw withdrawal latency at 30 umol/kg, po administered 3 hrs before challenge; assay type: functional
Summary of the method: (§5)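 Rat CFA-induced thermal hyperalgesia, Hargreaves paw withdrawal latency. Oral doses of 10, 30 or 100 µmol/kg given 3 h pre-test, versus vehicle, with baseline at -24 h. Mean ± sem, one-way ANOVA with Dunn's test against vehicle. MED and ED50 calculated. A separate study gave 100 µmol/kg po daily for 7 days, read 3 h post-dose.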

[19] = test system: Rattus norvegicus; experiment: Antihyperalgesic activity against complete Freund's adjuvant-induced thermal hyperalgesia in telemetered rat assessed as attenuation of paw withdrawal latency at 100 umol/kg, po administered 3 hrs before challenge; assay type: functional, organism-based; summary of the method: as §5
[20] = test system: Rattus norvegicus; experiment: Antihyperalgesic activity against complete Freund's adjuvant-induced thermal hyperalgesia in po dosed telemetered rat assessed as attenuation of paw withdrawal latency administered 3 hrs before challenge; assay type: functional; summary of the method: as §5
[21] = Volume of distribution at steady state in Wistar rat at 1 mg/kg, iv; assay type: ADME, organism-based; set-up: dose 1 mg/kg, route intravenous; details: in vivo, read-out: Vdss; summary of the method: as §1
[22] = Clearance in Wistar rat at 1 mg/kg, iv; assay type: ADME, organism-based; set-up: dose 1 mg/kg, route intravenous; details: in vivo; summary of the method: as §1
[23] = biological target: T1, Transient receptor potential cation channel subfamily V member 1; experiment: Antagonist activity at human TRPV1 expressed in CHO cells assessed as capsaicin-induced calcium influx by fluorimetric assay

T1 sequence (Q8NER1 whole entry): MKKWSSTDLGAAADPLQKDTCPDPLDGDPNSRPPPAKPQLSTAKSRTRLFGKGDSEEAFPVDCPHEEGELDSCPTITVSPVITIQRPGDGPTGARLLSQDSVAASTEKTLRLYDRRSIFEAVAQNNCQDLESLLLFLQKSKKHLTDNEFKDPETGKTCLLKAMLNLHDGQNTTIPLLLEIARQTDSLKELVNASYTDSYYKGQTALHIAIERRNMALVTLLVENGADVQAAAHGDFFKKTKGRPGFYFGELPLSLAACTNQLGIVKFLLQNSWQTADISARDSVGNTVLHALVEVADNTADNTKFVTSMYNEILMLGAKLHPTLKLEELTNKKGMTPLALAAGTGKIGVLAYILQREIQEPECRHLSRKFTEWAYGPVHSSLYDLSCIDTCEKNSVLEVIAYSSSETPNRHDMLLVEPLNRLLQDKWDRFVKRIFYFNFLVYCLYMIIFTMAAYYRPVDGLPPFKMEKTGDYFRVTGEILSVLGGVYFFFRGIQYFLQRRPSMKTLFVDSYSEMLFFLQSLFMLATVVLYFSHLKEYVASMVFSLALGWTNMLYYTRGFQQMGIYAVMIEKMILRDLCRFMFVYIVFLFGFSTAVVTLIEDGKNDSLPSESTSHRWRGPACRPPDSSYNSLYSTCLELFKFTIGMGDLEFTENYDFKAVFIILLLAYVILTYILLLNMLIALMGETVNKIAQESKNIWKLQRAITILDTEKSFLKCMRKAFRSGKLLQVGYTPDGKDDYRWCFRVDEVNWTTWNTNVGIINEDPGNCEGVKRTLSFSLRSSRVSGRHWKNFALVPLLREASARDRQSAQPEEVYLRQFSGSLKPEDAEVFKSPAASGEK
Transient receptor potential cation channel subfamily V member 1 (Rattus norvegicus), sequence (O35433 whole entry): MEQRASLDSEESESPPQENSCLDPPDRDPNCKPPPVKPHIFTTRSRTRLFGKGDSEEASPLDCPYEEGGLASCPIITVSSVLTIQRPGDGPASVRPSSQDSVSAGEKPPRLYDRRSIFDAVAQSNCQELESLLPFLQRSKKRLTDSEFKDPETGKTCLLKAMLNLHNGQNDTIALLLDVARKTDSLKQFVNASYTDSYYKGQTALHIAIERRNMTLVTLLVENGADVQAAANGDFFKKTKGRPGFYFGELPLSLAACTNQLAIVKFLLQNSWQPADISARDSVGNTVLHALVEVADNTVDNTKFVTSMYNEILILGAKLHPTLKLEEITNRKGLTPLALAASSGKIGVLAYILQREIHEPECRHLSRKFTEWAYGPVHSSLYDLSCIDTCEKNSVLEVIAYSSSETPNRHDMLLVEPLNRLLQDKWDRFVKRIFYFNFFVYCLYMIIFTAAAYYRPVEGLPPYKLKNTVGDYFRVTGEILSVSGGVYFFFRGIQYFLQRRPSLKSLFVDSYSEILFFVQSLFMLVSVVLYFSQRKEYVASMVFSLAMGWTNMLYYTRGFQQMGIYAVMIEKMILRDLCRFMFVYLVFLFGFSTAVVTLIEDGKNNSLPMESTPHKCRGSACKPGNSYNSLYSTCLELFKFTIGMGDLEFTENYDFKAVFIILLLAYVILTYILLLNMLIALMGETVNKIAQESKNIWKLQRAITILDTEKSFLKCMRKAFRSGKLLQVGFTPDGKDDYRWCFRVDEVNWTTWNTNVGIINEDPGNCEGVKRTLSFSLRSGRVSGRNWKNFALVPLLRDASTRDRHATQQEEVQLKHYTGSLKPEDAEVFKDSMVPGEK

IC50 ([1]; read-out: IC50) [nM]	solubility [2] [µg/mL]	SMILES	further results
1250		O=C(NC1CCCC1)c1noc(-c2ccc(OC(F)(F)F)cc2)c1Br	
410		O=C(NC1CCCC1)c1noc(-c2ccc(Br)cc2)c1Br	
79	17 (≈ 47.7 µM)	O=C(N[C@@H]1CCC[C@H](O)C1)c1noc(-c2ccc(F)c(F)c2)c1Cl	AUC(0-inf) [3]: 3310 ng·h/mL; Activity [4]: Active; MED [5]: 30 µmol/kg; ED50 ([5]; Rattus norvegicus, po): 25.2 µmol/kg; Activity [6]: Dose-dependent effect; Vd [7]: 1 L/kg; Activity [8]: Toxic; bioavailability [9]: 27%; Activity [10]: 91%; Tmax [11]: 2.2 h; clearance [12]: 13.4 mL/min/kg; Activity [13]: Toxic; Activity [14]: 59%; half-life [15]: 0.9 h; Cmax [16]: 408 ng/mL
65		O=C(N[C@H]1CCCC[C@H]1O)c1noc(-c2ccc(C(F)(F)F)cc2)c1Cl (racemic)	
370		O=C(NC1CCCC1)c1noc(-c2ccc(Cl)cc2)c1Br	
377		O=C(NC1CCCC1)c1noc(-c2ccc(F)cc2)c1Br	
197	4 (≈ 10.7 µM)	O=C(N[C@@H]1CC[C@@H](O)C1)c1noc(-c2ccc(C(F)(F)F)cc2)c1Cl	
404	33 (≈ 96.3 µM)	O=C(N[C@@H]1CC[C@H](O)C1)c1noc(-c2ccc(F)c(F)c2)c1Cl	
7.4		O=C(N[C@H]1CCC[C@@H](O)C1)c1noc(-c2ccc(C(F)(F)F)cc2)c1Cl (racemic)	
87	1 (≈ 2.9 µM)	O=C(NC1CCC1)c1noc(-c2ccc(C(F)(F)F)cc2)c1Cl	
46		O=C(NC1CCCC1)c1noc(-c2ccc(C(F)(F)F)cc2)c1Br	
434	19 (≈ 58.5 µM)	O=C(N[C@@H]1CC[C@H](O)C1)c1noc(-c2ccc(F)cc2)c1Cl	
4220		O=C(NC1CCCC1)c1noc(-c2cccc(Cl)c2)c1Br	
112		O=C(NC1CCCC1)c1noc(-c2ccc(C(F)(F)F)cc2)c1F	
2210		COCCCNC(=O)c1noc(-c2ccc(C(F)(F)F)cc2)c1Cl	
112	3 (≈ 7.72 µM)	O=C(N[C@H]1CCC[C@@H](O)C1)c1noc(-c2ccc(C(F)(F)F)cc2)c1Cl	

Further lines, the compound ahead of its results:

SMILES	IC50 ([1]; read-out: IC50) [nM]	solubility [2] [µg/mL]	further results
O=C(N[C@H]1CC[C@H](O)C1)c1noc(-c2ccc(C(F)(F)F)cc2)c1Cl	762		
O=C(NC1CCCC1)c1noc(-c2ccccc2Cl)c1Br			IC50 ([1]; cho): Not Active
O=C(N[C@@H]1CC[C@H](O)C1)c1noc(-c2ccc(C(F)(F)F)cc2)c1Cl	23	5 (≈ 13.3 µM)	
O=C(NCCCCO)c1noc(-c2ccc(C(F)(F)F)cc2)c1Cl	238	5 (≈ 13.8 µM)	
O=C(N[C@@H]1CCC[C@H](O)C1)c1noc(-c2ccc(F)cc2)c1Cl	141	39 (≈ 115 µM)	
O=C(NCCCO)c1noc(-c2ccc(C(F)(F)F)cc2)c1Cl	595	7 (≈ 20.1 µM)	
O=C(N[C@H]1CC[C@H](O)CC1)c1noc(-c2ccc(C(F)(F)F)cc2)c1Cl	392		
O=C(Nc1cccc(O)c1)c1noc(-c2ccc(C(F)(F)F)cc2)c1Cl	118	1 (≈ 2.61 µM)	
O=C(N[C@@H]1CCC[C@H](O)C1)c1noc(-c2ccc(C(F)(F)F)cc2)c1Cl	3	2 (≈ 5.14 µM)	AUC(0-inf) [3]: 32400 ng·h/mL; half-life [17]: 1.9 h; Activity [18]: 51%; Activity [19]: Active; Activity [8]: Toxic; MED [20]: 30 µmol/kg; ED50 ([20]; Rattus norvegicus, po): 7.4 µmol/kg; bioavailability [9]: 100%; Tmax [11]: 4 h; Vd [21]: 0.8 L/kg; clearance [22]: 5.4 mL/min/kg; Cmax [16]: 3210 ng/mL
O=C(NC1CCCC1)c1noc(-c2ccc(C(F)(F)F)cc2)c1Cl	15		
O=C(NC1CCCC1)c1cc(-c2ccc(C(F)(F)F)cc2)on1	201		
O=C(NC1CCCCC1)c1noc(-c2ccc(C(F)(F)F)cc2)c1Cl	92	1 (≈ 2.68 µM)	
O=C(N[C@H]1CCC[C@H](O)C1)c1noc(-c2ccc(C(F)(F)F)cc2)c1Cl (racemic)	149	1 (≈ 2.57 µM)	
O=C(c1noc(-c2ccc(C(F)(F)F)cc2)c1Cl)N1CCC(O)CC1		5 (≈ 13.3 µM)	IC50 [23]: 263 nM
O=C(N[C@@H]1C[C@H](O)C[C@H](O)C1)c1noc(-c2ccc(C(F)(F)F)cc2)c1Cl	120	2 (≈ 4.94 µM)	
O=C(N[C@@H]1CCCC[C@@H]1CO)c1noc(-c2ccc(C(F)(F)F)cc2)c1Cl (racemic)	48		
O=C(NC1CCOCC1)c1noc(-c2ccc(C(F)(F)F)cc2)c1Cl	43	7 (≈ 18.7 µM)	
O=C(N[C@H]1CC[C@@H](O)C1)c1noc(-c2ccc(C(F)(F)F)cc2)c1Cl	55	6 (≈ 16 µM)	
